Test results taken from ChEMBL document CHEMBL5649170, “Sustained microglial depletion with CSF1R inhibitor impairs parenchymal plaque development in an Alzheimer's disease model” (Nat Commun, 2019).
The source made the active and inactive calls. No cut-off for these calls is given here.

Tests used:
[1] = Drug concentration in wildtype mouse brain at 75 ppm administered as rodent chow starting from 1.5 months and measured after 5 months; type: ADME, tissue-based; conditions: route po, time 3.5 months, read-out: Ct
In short: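 WT or 5xFAD mice were fed PLX3397 in AIN-76A chow at 600 ppm or 75 ppm from 1.5 to 5 months of age. Terminal brain and plasma drug concentrations were determined at study end.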

[2] = Effect on Ctsd gene expression in 5XFAD mouse hippocampus at 1200 ppm administered as rodent chow starting from 1.5 months and measured after 7 months by RNA-Seq analysis (reference value: 230.675 to 384.375 RPKM); type: functional; conditions: route po, time 5.5 months, 4015 h
[3] = Effect on C1qa gene expression in wild type mouse hippocampus at 1200 ppm administered as rodent chow starting from 1.5 months and measured after 7 months by RNA-Seq analysis (reference value: 17.148 to 23.051 RPKM); type: functional; conditions: route po, time 5.5 months, 4015 h
In short: (§1)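 WT and 5xFAD mice were treated with 1200 ppm PLX5622 chow or control chow from 1.5 to 7 months of age. Brains were microdissected into cortex, hippocampus and thalamus, and RNA was extracted from tissue powder. Whole-transcriptome RNA-Seq libraries were sequenced, with n = 4 per group per region (48 samples).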

[4] = Effect on Cx3cr1 gene expression in wild type mouse hippocampus at 1200 ppm administered as rodent chow starting from 1.5 months and measured after 7 months by RNA-Seq analysis (reference value: 9.911 to 12.014 RPKM); type: functional; conditions: route po, time 5.5 months, 4015 h
[5] = target: Calcium/calmodulin-dependent protein kinase type 1D (Homo sapiens, UniProt Q8IU85); experiment: Inhibition of CAMK1D (unknown origin)
Calcium/calmodulin-dependent protein kinase type 1D, sequence (Q8IU85 whole entry): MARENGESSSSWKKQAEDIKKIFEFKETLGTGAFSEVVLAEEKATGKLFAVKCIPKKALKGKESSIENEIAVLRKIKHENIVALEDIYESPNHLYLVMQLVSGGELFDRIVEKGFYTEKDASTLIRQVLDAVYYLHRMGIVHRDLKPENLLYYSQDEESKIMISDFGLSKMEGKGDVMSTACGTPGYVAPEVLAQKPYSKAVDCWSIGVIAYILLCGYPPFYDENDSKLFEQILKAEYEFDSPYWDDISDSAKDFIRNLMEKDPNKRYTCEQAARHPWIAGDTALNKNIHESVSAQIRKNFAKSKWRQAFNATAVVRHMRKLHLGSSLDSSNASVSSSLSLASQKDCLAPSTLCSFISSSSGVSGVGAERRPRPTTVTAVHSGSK

[6] = Prevention of Rnf217 gene downregulation in 5XFAD mouse hippocampus assessed as percent change in Reads Per kilo base per Million mapped reads at 1200 ppm administered as rodent chow starting from 1.5 months and measured after 7 months by RNA-Seq analysis (reference value: 66.726 to 80.840 %); type: functional; conditions: route po, time 5.5 months, 4015 h
[7] = target: Homeodomain-interacting protein kinase 2 (Homo sapiens, UniProt Q9H2X6); experiment: Inhibition of HIPK2 (unknown origin)
Homeodomain-interacting protein kinase 2, sequence (Q9H2X6 whole entry): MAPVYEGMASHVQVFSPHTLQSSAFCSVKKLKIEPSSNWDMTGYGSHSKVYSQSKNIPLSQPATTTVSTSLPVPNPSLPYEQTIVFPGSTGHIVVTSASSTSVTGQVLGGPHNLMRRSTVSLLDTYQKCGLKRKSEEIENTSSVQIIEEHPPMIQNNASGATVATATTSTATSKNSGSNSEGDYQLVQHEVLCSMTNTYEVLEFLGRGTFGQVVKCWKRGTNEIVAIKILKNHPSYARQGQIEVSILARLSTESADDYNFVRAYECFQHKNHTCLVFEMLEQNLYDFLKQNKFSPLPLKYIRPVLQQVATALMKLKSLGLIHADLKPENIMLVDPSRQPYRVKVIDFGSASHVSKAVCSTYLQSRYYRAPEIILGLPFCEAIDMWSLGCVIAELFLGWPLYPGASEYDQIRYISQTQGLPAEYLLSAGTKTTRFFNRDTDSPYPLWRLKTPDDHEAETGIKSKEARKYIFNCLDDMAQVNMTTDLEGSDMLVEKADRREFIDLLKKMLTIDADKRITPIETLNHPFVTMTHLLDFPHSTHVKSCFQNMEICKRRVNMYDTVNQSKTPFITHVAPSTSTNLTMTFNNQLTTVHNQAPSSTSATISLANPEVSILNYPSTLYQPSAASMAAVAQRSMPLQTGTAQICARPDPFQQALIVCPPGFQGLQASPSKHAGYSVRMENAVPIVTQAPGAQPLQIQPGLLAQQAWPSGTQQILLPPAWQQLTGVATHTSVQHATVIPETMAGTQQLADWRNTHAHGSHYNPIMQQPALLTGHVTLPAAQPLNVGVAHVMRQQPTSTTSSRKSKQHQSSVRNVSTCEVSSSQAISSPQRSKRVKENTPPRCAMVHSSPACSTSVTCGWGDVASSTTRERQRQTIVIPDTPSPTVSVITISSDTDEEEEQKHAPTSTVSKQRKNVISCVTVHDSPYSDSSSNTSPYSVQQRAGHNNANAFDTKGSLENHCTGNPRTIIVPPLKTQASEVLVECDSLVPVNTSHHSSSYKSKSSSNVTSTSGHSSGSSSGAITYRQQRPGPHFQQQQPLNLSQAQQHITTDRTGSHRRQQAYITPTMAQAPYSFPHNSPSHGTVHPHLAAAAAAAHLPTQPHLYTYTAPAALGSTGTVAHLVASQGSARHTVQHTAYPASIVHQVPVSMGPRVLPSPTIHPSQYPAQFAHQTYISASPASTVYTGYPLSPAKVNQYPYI

[8] = target: T1, Macrophage colony-stimulating factor 1 receptor (Mus musculus) (UniProt P09581); experiment: In vivo inhibition of CSF1R in wildtype mouse assessed as microglial elimination in thalamus at 1200 ppm administered as rodent chow for 10 weeks by […] based confocal microscopic analysis; type: functional; conditions: route po
T1 sequence (whole entry): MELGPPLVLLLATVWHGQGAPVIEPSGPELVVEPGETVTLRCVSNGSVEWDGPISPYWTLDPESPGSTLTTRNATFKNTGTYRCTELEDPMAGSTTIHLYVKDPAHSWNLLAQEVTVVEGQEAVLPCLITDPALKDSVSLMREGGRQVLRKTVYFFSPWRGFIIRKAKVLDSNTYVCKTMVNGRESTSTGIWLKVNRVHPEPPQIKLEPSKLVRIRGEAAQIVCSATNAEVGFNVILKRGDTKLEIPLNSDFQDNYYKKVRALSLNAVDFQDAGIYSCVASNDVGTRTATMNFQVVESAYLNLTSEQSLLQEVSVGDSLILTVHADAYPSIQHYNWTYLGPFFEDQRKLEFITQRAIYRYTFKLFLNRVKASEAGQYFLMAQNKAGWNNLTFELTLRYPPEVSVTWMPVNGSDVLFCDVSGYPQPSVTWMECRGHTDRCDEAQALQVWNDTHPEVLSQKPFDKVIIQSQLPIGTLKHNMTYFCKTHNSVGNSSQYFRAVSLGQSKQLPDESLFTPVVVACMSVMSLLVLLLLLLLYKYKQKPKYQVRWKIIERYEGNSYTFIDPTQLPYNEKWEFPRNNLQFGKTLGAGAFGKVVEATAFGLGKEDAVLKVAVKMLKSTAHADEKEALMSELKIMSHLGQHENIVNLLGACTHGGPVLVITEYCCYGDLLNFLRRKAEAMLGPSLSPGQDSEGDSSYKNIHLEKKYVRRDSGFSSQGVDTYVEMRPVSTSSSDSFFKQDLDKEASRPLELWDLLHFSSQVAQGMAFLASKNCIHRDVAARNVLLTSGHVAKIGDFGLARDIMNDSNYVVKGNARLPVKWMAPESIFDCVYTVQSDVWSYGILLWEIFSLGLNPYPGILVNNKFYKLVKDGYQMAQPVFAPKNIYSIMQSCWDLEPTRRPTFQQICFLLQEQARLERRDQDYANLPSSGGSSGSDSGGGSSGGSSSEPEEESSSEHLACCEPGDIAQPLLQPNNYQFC

[9] = Toxicity in wildtype mouse assessed as time to locate platform at 1200 ppm administered as rodent chow for 10 to 24 weeks by Morris water maze test (reference value: 3.195 to 56.218 sec); conditions: in vivo, po, time 10-24 weeks
[10] = Cmax in male rat at 45 mg/kg, po administered as single dose via gavage; type: ADME, organism-based; conditions: in vivo
[11] = Effect on Siglech gene expression in wild type mouse cortex at 1200 ppm administered as rodent chow starting from 1.5 months and measured after 7 months by RNA-Seq analysis (reference value: 3.777 to 4.267 RPKM); type: functional; conditions: route po, time 5.5 months, 4015 h
Mus musculus = experiment: Antialzheimer activity in 5XFAD mouse assessed as number of GFAP positive cell per FOV in retro spinal cortex at 1200 ppm administered as rodent chow for 10 to 24 weeks by immunolabelling based confocal microscopic analysis (reference value: 217 to 477); type: functional; conditions: route po, time 10-24 weeks
[12] = target: Fibroblast growth factor receptor 4 (Homo sapiens, UniProt P22455); experiment: Inhibition of FGFR4 (unknown origin)
[13] = target: Tyrosine-protein kinase ZAP-70 (Homo sapiens, UniProt P43403); experiment: Inhibition of ZAP70 (unknown origin)
Tyrosine-protein kinase ZAP-70, sequence (P43403 whole entry): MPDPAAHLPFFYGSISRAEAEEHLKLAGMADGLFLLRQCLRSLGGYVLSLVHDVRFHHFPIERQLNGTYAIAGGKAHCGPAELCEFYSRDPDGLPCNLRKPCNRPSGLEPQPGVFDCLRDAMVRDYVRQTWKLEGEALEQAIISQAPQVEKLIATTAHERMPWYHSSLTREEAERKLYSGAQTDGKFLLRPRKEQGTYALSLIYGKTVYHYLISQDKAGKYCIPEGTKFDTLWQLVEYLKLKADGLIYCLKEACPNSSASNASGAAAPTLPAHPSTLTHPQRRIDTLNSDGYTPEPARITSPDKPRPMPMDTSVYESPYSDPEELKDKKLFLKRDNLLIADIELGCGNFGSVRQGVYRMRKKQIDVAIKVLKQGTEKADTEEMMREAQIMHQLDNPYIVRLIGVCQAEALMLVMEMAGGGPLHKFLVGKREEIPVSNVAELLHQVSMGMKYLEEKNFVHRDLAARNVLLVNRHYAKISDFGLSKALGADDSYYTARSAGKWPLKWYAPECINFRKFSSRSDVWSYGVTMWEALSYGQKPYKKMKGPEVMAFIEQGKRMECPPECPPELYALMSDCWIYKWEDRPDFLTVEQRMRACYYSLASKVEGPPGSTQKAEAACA

[14] = Drug concentration in 5XFAD mouse plasma at 1200 ppm administered as rodent chow for 10 to 24 weeks; type: ADME, cell-free; conditions: po, time 10-24 weeks
In short: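 WT or 5xFAD mice were started at 1.5 months of age on PLX5622 formulated at 1200 ppm in AIN-76A chow, with control chow as comparison. Feeding ran for 10 or 24 weeks. Terminal plasma and brain drug levels were then measured. Groups were sex-balanced and compared by two-tailed independent t-test.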

CDK9/cyclin T1 = CDK9/cyclin T1 (Homo sapiens, UniProt P50750); experiment: Inhibition of CDK9/CyclinT1 (unknown origin); type: protein-complex assay
CDK9/cyclin T1, sequence (O60563 whole entry): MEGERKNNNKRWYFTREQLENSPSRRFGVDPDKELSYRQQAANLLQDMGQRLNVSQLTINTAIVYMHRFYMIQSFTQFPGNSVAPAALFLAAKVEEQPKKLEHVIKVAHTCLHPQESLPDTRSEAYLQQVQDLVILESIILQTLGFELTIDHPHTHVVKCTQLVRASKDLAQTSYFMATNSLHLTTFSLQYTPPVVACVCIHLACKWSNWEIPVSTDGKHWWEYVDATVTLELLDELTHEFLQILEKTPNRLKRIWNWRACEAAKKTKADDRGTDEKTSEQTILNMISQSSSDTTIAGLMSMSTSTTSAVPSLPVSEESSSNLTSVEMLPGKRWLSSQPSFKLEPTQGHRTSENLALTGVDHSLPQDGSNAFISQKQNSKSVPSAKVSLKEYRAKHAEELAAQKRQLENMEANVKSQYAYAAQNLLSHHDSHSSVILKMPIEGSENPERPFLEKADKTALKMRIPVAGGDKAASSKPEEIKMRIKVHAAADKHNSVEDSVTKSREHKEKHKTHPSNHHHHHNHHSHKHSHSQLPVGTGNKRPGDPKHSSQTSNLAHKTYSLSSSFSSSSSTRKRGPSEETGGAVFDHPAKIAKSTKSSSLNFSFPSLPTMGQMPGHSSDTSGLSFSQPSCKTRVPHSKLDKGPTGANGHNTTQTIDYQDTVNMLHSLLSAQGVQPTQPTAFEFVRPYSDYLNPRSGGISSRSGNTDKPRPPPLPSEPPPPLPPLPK
CDK9/cyclin T1, sequence (P50750 whole entry): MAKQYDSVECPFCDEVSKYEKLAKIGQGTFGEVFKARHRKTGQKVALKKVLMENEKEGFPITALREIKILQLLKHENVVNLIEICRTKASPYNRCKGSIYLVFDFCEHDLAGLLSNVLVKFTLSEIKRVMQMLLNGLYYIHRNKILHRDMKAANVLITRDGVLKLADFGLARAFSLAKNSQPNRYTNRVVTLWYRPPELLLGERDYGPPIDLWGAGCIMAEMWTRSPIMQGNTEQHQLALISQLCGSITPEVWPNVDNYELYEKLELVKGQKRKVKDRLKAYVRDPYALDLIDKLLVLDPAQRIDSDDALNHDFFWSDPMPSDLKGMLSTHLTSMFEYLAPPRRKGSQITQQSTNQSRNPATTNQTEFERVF

[15] = Effect on C1qa gene expression in wild type mouse cortex at 1200 ppm administered as rodent chow starting from 1.5 months and measured after 7 months by RNA-Seq analysis (reference value: 16.071 to 20.526 RPKM); type: functional; conditions: route po, time 5.5 months, 4015 h; in short: as §1
[16] = Toxicity in wildtype mouse assessed as proportion of time spent freezing at 1200 ppm administered as rodent chow for 10 to 24 weeks by […] (reference value: 0.10 to 0.53); conditions: in vivo, po, time 10-24 weeks
[17] = target: T1, Macrophage colony-stimulating factor 1 receptor (Mus musculus); experiment: In vivo inhibition of CSF1R in wildtype mouse assessed as number of Iba1 positive cells per FOV in somatosensory cortex at 1200 ppm administered as rodent chow starting from 1.5 months to 4 months followed by compound removal and measured after 1 months by immunolabelling based confocal microscopic analysis (reference value: 304 to 351); type: functional; conditions: route po, time 2.5 months
[18] = target: Receptor tyrosine-protein kinase erbB-2 (Homo sapiens, UniProt P04626); experiment: Inhibition of ERBB2 (unknown origin)
Receptor tyrosine-protein kinase erbB-2, sequence (P04626 whole entry): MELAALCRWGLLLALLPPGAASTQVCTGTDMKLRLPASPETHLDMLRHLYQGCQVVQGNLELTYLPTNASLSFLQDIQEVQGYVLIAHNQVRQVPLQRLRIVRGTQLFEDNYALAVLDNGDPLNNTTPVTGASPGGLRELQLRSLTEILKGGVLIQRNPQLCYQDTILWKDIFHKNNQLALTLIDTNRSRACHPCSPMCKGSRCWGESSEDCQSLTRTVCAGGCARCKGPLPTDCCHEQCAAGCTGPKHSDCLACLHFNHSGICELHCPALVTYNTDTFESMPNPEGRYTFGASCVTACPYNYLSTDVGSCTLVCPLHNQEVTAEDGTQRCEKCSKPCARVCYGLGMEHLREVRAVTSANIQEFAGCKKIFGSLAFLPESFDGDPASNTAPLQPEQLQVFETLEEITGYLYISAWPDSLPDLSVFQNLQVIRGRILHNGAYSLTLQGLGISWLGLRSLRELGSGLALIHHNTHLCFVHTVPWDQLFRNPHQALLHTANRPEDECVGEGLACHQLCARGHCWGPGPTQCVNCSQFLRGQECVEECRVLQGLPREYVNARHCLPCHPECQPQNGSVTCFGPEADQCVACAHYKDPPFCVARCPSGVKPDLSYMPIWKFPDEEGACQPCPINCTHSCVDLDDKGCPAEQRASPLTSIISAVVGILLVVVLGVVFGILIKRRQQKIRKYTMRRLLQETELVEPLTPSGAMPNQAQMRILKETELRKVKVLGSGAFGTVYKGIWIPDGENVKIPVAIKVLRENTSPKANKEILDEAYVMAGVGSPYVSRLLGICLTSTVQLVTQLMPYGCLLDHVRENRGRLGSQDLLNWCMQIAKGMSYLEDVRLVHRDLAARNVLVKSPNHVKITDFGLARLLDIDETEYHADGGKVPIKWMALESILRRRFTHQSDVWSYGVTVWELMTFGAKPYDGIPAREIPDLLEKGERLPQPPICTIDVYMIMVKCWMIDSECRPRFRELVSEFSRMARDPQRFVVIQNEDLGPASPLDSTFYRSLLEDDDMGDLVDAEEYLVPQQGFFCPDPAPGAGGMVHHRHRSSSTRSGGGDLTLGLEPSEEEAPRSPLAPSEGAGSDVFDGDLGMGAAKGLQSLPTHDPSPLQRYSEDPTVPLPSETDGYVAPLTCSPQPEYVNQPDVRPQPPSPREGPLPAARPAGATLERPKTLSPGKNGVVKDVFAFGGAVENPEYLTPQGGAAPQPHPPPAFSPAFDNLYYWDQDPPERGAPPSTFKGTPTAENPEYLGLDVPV

SMILES | concentration at 2555 h [1] [µM] | Activity [2] [RPKM] | Activity [3] [RPKM] | Activity [4] [RPKM] | IC50 [5] [µM] | Activity [6] [%] | IC50 [7] [µM] | inhibition [8] | Time [9] [s] | Cmax [10] [ng/mL] | Activity [11] [RPKM] | Activity (Mus musculus) | IC50 [12] [µM] | IC50 [13] [µM] | concentration [14] [µM] | IC50 (CDK9/cyclin T1) [µM] | Activity [15] [RPKM] | Activity [16] | Activity [17] | IC50 [18] [µM]
FC(F)(F)c1ccc(CNc2ccc(Cc3c[nH]c4ncc(Cl)cc34)cn2)cn1 [PEXIDARTINIB] | 0.3 |  |  |  |  |  |  |  |  |  |  |  |  |  |  |  |  |  |  | 
COc1ncc(F)cc1CNc1ccc(Cc2c[nH]c3ncc(C)cc23)c(F)n1 [PLX-5622] |  | 132.829 | 0.17 | 0.074 | > 1 | 95.371 | > 1 | inactive | 6.755 | 12000 | 0 | 92 | > 1 | > 1 | 13.5 | > 1 | 0 | 0.13 | 108 | > 1
